Laboratory results taken from ChEMBL document CHEMBL6115053, “Optimization and Characterization of N-Acetamide Indoles as Antimalarials That Target PfATP4” (J Med Chem, 2025).
In brackets after ≈: the same amount, converted by molar mass. Activity calls are given as the source filed them. The rule behind the calls is not given here.

What was measured:
Plasmodium falciparum [1] = assay: Antiplasmodial activity against asexual Plasmodium falciparum 3D7 infected in human […] cells assessed as reduction in parasite growth measured for 72 hrs by LDH assay; assay type: functional, organism-based; conditions: 3D7, 72 h
[2] = (§1) Cytotoxicity against human HepG2 cells assessed as inhibition of cell growth incubated for 48 hrs by celltiterglo assay; assay type: toxicity, cell-based; conditions: HepG2 cells
Plasmodium falciparum [3] = assay: Antiplasmodial activity against wild type Plasmodium falciparum 3D7 incubated for 48 hrs; assay type: functional, organism-based; conditions: 3D7, 48 h
Plasmodium falciparum [4] = assay: Antiplasmodial activity against multidrug resistant Plasmodium falciparum W2mef incubated for 48 hrs by SYBR staining based fluorometer assay; assay type: functional, organism-based
Plasmodium falciparum [5] = assay: Antiplasmodial activity against multidrug resistant Plasmodium falciparum 7G8 incubated for 48 hrs by SYBR staining based fluorometer assay; assay type: functional, organism-based; conditions: 7G8, 48 h
[6] = Metabolic stability in human liver microsome assessed as intrinsic clearance; assay type: ADME; conditions: microsomes
[7] = Lipophilicity, logD of compound at pH 7.4 by shake-flask method; assay type: physicochemical; conditions: buffer
Plasmodium falciparum [8] = assay: Antiplasmodial activity against multidrug-resistant Plasmodium falciparum Dd2 harboring plasmodium falciparum ATP4 I398F/P990R/D1247Y mutant by SYBR green staining based analysis; assay type: functional, organism-based
Plasmodium falciparum [9] = assay: Antiplasmodial activity against multidrug resistant Plasmodium falciparum Cam3.1 incubated for 48 hrs by SYBR staining based fluorometer assay; assay type: functional, organism-based; conditions: Cam3.1, 48 h
Plasmodium falciparum [10] = assay: Antimalarial activity against trophozoite stage Plasmodium falciparum 3D7 at 10 times EC50 incubated for 48 hrs by SYBR Green dye based analysis; assay type: functional, organism-based
HepG2 [11] = assay: as §1; assay type: toxicity, cell-based; conditions: hepg2, 48 h
Plasmodium falciparum [12] = assay: Antiplasmodial activity against N-(2,6-difluorophenyl)-2-(6-(5-methyl-1,3,4-oxadiazol-2-yl)-1H-indol-1-yl)acetamide-resistant Plasmodium falciparum Dd2 harbouring ATP4 genome with 2.8 fold CNV by SYBR green staining based analysis; assay type: functional, organism-based
Plasmodium falciparum [13] = assay: Antiplasmodial activity against Plasmodium falciparum 3D7 infected in human […] cells incubated for 72 hrs; assay type: functional, organism-based; conditions: 3D7, 72 h
[14] = biological target: T1, P-type sodium-transporting ATPase4 (Plasmodium falciparum (isolate 3D7)) (UniProt A0A143ZZK9); assay: Inhibition of Plasmodium falciparum 3D7 ATP4 assessed as reduction in Na+-ATPase activity at 2 uM incubated for 10 mins under high [Na+] condition in absence of KAE609
T1 sequence (whole entry): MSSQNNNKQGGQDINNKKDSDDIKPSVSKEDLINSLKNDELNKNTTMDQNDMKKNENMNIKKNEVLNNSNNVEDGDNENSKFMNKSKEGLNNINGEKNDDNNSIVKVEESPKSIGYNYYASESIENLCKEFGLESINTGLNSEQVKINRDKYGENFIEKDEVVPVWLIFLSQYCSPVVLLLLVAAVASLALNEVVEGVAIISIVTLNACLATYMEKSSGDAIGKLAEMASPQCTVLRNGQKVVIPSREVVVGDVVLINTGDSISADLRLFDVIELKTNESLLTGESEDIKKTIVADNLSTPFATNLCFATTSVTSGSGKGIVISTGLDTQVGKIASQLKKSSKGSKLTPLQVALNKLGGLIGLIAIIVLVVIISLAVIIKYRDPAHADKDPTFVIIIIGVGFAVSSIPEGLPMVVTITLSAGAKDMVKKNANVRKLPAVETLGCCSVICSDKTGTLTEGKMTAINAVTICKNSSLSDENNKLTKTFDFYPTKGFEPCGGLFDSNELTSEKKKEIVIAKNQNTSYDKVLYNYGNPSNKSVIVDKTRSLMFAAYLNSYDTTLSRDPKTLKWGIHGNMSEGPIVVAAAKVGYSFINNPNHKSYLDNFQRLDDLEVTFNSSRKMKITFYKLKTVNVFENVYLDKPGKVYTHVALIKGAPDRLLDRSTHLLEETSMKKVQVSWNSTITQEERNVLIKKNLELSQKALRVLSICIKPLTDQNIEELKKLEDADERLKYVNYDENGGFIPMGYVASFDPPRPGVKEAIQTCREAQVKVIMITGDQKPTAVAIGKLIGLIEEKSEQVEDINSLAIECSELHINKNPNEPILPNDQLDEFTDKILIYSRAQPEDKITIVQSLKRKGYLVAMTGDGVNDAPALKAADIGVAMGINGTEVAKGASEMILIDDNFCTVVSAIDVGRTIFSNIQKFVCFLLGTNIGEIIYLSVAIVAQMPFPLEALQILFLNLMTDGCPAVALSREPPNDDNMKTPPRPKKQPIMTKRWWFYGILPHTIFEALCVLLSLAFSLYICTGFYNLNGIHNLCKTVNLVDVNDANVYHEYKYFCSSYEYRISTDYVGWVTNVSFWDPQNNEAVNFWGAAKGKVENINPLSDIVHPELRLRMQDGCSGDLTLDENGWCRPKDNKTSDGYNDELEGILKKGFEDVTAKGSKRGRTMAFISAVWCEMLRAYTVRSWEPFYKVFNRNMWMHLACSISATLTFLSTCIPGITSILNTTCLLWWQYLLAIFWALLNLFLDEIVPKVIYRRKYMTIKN

[15] = Metabolic stability in rat hepatocyte […] assessed as intrinsic clearance measured per 10^6 cells; assay type: ADME, cell-based; conditions: hepatocytes
[16] = Aqueous solubility in PBS buffer at pH 7.4; assay type: physicochemical
[17] = biological target: T2, P-type sodium-transporting ATPase4 (Plasmodium falciparum (isolate 3D7), UniProt A0A143ZZK9); assay: Inhibition of Plasmodium falciparum 3D7 ATP4
T2 sequence (A0A143ZZK9 whole entry): T1 sequence (whole entry)

Plasmodium knowlesi = assay: Antiplasmodial activity against wild type Plasmodium knowlesi YH1 incubated for 30 hrs by SYBR staining based flow cytometry assay; assay type: functional, organism-based; conditions: YH1, 30 h
Plasmodium falciparum [18] = assay: Antiplasmodial activity against multi-drug resistant Plasmodium falciparum Dd2; assay type: functional, organism-based
Plasmodium falciparum [19] = assay: Antiplasmodial activity against multidrug-resistant Plasmodium falciparum Dd2 harboring plasmodium falciparum ATP4 G358S mutant by SYBR green staining based analysis; assay type: functional, organism-based
Plasmodium falciparum [20] = assay: Antiplasmodial activity against N-(2,6-difluorophenyl)-2-(6-(5-methyl-1,3,4-oxadiazol-2-yl)-1H-indol-1-yl)acetamide-resistant Plasmodium falciparum Dd2 harboring plasmodium falciparum ATP4 D425E mutant by SYBR green staining based analysis; assay type: functional, organism-based
Plasmodium falciparum [21] = assay: Antiplasmodial activity against N-(2,6-difluorophenyl)-2-(6-(5-methyl-1,3,4-oxadiazol-2-yl)-1H-indol-1-yl)acetamide-resistant Plasmodium falciparum Dd2 harboring plasmodium falciparum ATP4 F156L mutant by SYBR green staining based analysis; assay type: functional, organism-based
Plasmodium falciparum [22] = assay: Antimalarial activity against trophozoite stage Plasmodium falciparum 3D7 assessed as reduction in parasitemia at 10 times EC50 incubated for 24 hrs by SYBR Green dye based analysis; assay type: functional, organism-based
[23] = biological target: T2, P-type sodium-transporting ATPase4; assay: Inhibition of Plasmodium falciparum 3D7 ATP4 assessed as increase in Na+ concentration in parasite cytosol measured for 60 mins; assay type: subcellular
HepG2 [24] = assay: Cytotoxicity against human HepG2 cells; assay type: functional
Plasmodium falciparum [25] = assay: Antimalarial activity against Plasmodium falciparum NF54 infected assessed as inhibition of male gamete formation incubated for 48 hrs by automated bright field microscopic analysis; assay type: functional, organism-based; conditions: NF54, 48 h
Plasmodium falciparum [26] = assay: Antiplasmodial activity against W454-resistant population 3 Plasmodium falciparum 3D7 harboring Plasmodium falciparum ATP4 L928F mutant by LDH assay; assay type: functional, organism-based
Plasmodium falciparum [27] = assay: Antiplasmodial activity against W454-resistant population 2 Plasmodium falciparum 3D7 harboring Plasmodium falciparum ATP4 L928F mutant by LDH assay; assay type: functional, organism-based
Plasmodium falciparum [28] = assay: Antimalarial activity against Plasmodium falciparum NF54 infected assessed as inhibition of female gamete formation incubated for 48 hrs by automated bright field microscopic analysis; assay type: functional, organism-based; conditions: NF54, 48 h
Plasmodium falciparum [29] = assay: Antimalarial activity against synchronized-ring stage Plasmodium falciparum 3D7 assessed as reduction in parasitemia at 10 times EC50 measured at 72 hrs post-treatment by LDH assay; assay type: functional, organism-based
In short: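 Parasite reduction ratio assay in P. falciparum 3D7 with an LDH read-out. Means and SDs were taken from three replicate experiments.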

Plasmodium falciparum [30] = assay: Antiplasmodial activity against W454-resistant population 1 Plasmodium falciparum 3D7 harboring Plasmodium falciparum ATP4 L928F mutant by LDH assay; assay type: functional, organism-based
[31] = biological target: T1, P-type sodium-transporting ATPase4 (Plasmodium falciparum (isolate 3D7)); assay: Inhibition of Plasmodium falciparum 3D7 ATP4 assessed as increase in Na+ concentration in parasite cytosol upto 1000 nM measured for 60 mins; assay type: subcellular

**Q.** Which EC50 (Plasmodium falciparum [1]) does the source give for `Cc1nc(-c2ccc3ccn(CC(=O)Nc4ccccc4Cl)c3c2)no1` here?
**A.** 955 nM

**Q.** And the CC50 at 48 h [2]?
**A.** > 40000 nM

**Q.** With `Cn1cc(-c2ccc3ccn(CC(=O)Nc4ccccc4Cl)c3c2)cn1` as the compound, how does the EC50 (Plasmodium falciparum [3]) read?
**A.** 236 nM

**Q.** What about the EC50 (Plasmodium falciparum [4]) of the same compound?
**A.** 279 nM

**Q.** What about the EC50 (Plasmodium falciparum [5]) of the same compound?
**A.** 526 nM

**Q.** And the EC50 (Plasmodium falciparum [1])?
**A.** 593 nM

**Q.** What about the “intrinsic clearance (CLint)” value [6] of the same compound?
**A.** > 462 µL/min/mg

**Q.** And the logD [7]?
**A.** 3.6

**Q.** What about the EC50 (Plasmodium falciparum [8]) of the same compound?
**A.** 2510 nM

**Q.** What about the EC50 (Plasmodium falciparum [9]) of the same compound?
**A.** 476 nM

**Q.** What about the Activity (Plasmodium falciparum [10]) of the same compound?
**A.** Active

**Q.** What about the CC50 (HepG2 [11]) of the same compound?
**A.** > 40000 nM

**Q.** What about the EC50 (Plasmodium falciparum [12]) of the same compound?
**A.** 1160 nM

**Q.** And the EC50 (Plasmodium falciparum [13])?
**A.** 409 nM

**Q.** And the inhibition [14]?
**A.** Active

**Q.** What about the “intrinsic clearance (CLint)” value [15] of the same compound?
**A.** 91 uL/min/10^6 cells

**Q.** What about the solubility kinetic [16] of the same compound?
**A.** 4.1 µM (≈ 1.5 µg/mL)

**Q.** What about the IC50 [17] of the same compound?
**A.** 790 nM

**Q.** And the EC50 (Plasmodium knowlesi)?
**A.** 661 nM

**Q.** And the EC50 (Plasmodium falciparum [18])?
**A.** 385 nM

**Q.** And the EC50 (Plasmodium falciparum [19])?
**A.** 1650 nM

**Q.** What about the EC50 (Plasmodium falciparum [20]) of the same compound?
**A.** 892 nM

**Q.** And the EC50 (Plasmodium falciparum [21])?
**A.** 803 nM

**Q.** With `CCc1nnc(-c2ccc3ccn(CC(=O)Nc4cc(OC)c(OC)c(OC)c4)c3c2)o1` as the compound, how does the Activity (Plasmodium falciparum [22]) read?
**A.** Active

**Q.** And the IC50 [23]?
**A.** ~400 nM

**Q.** What about the EC50 (Plasmodium falciparum [4]) of the same compound?
**A.** 272 nM

**Q.** What about the EC50 (Plasmodium falciparum [8]) of the same compound?
**A.** 238 nM

**Q.** What about the CC50 (HepG2 [24]) of the same compound?
**A.** > 40000 nM

**Q.** What about the EC50 (Plasmodium falciparum [9]) of the same compound?
**A.** 381 nM

**Q.** And the Activity (Plasmodium falciparum [10])?
**A.** Active

**Q.** And the EC50 (Plasmodium falciparum [25])?
**A.** 7400 nM

**Q.** What about the EC50 (Plasmodium falciparum [12]) of the same compound?
**A.** 290 nM

**Q.** What about the EC50 (Plasmodium falciparum [13]) of the same compound?
**A.** 123 nM

**Q.** What about the EC50 (Plasmodium falciparum [26]) of the same compound?
**A.** 1800 nM

**Q.** And the EC50 (Plasmodium falciparum [27])?
**A.** 1990 nM

**Q.** What about the EC50 (Plasmodium knowlesi) of the same compound?
**A.** 431 nM

**Q.** And the EC50 (Plasmodium falciparum [28])?
**A.** 7200 nM

**Q.** What about the EC50 (Plasmodium falciparum [18]) of the same compound?
**A.** 320 nM

**Q.** What about the Activity (Plasmodium falciparum [29]) of the same compound?
**A.** Active

**Q.** What about the EC50 (Plasmodium falciparum [30]) of the same compound?
**A.** 1940 nM

**Q.** And the EC50 (Plasmodium falciparum [19])?
**A.** 1370 nM

**Q.** And the inhibition [31]?
**A.** Active

**Q.** What about the EC50 (Plasmodium falciparum [20]) of the same compound?
**A.** 241 nM
